According to ChEMBL document CHEMBL1150692, “Isolation and synthesis of a new bioactive ellagic acid derivative from Combretum yunnanensis” (J Nat Prod, 2003):
≈ marks a conversion by molar mass, not a printed value.

Assays:
P388 [1] = experiment: Cytotoxicity against mouse P388 cells after 3 days by MTT assay; type: functional, cell-based; conditions: P388, 72 h
In short: (§1)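 Incubated with sample at 37 °C for 3 or 4 days; viable cell number then estimated by MTT colorimetric assay.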

P388 [2] = experiment: Cytotoxicity against adriamycin-resistant mouse P388 cells after 3 days by MTT assay; type: functional, cell-based; conditions: P388, 72 h; in short: as §1
K562 [3] = experiment: Cytotoxicity against human K562 cells after 3 days by MTT assay; type: functional, cell-based; conditions: K562, 72 h; in short: as §1
K562 [4] = experiment: Cytotoxicity against adriamycin-resistant human K562 cells after 3 days by MTT assay; type: functional, cell-based; conditions: K562, 72 h; in short: as §1
B16 = experiment: Cytotoxicity against mouse B16 cells after 3 days by MTT assay; type: functional, cell-based; conditions: B16, 72 h; in short: as §1
HeLa = experiment: Cytotoxicity against human HeLa cells after 3 days by MTT assay; type: functional, cell-based; conditions: 72 h; in short: as §1
KB = experiment: Cytotoxicity against human KB cells after 3 days by MTT assay; type: functional, cell-based; conditions: 72 h; in short: as §1
Protease = Protease (Human immunodeficiency virus 1, UniProt Q9YQ12); experiment: Inhibition of HIV1 protease
Sequence of Protease (Q9YQ12 whole entry): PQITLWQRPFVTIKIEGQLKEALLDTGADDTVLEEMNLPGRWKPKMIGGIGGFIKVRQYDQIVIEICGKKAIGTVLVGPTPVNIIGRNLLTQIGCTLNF

Mus musculus = experiment: Toxicity in mouse at 100 mg/kg, ip; type: organism-based; design: dose 100 mg/kg, route intraperitoneal; conditions: in vivo

**Q.** What does the source list for `CC(=O)O[C@@H]1[C@@H](O)[C@@H](O)[C@H](Oc2cc3c(=O)oc4c(O)c(O)cc5c(=O)oc(c2O)c3c45)O[C@H]1C`?
**A.** IC50 (P388 [1]): 52 µg/mL (≈ 106 µM); IC50 (P388 [2]): 19 µg/mL (≈ 38.7 µM); IC50 (K562 [3]): 80 µg/mL (≈ 163 µM); IC50 (K562 [4]): 56 µg/mL (≈ 114 µM); IC50 (B16): 52 µg/mL (≈ 106 µM); IC50 (HeLa): 76 µg/mL (≈ 155 µM); IC50 (KB): 61 µg/mL (≈ 124 µM); IC50 (Protease): 22.4 µM; Activity (Mus musculus): Non-toxic

**Q.** Which IC50 (P388 [1]) does the source give for `C[C@@H]1O[C@@H](Oc2cc3c(=O)oc4c(O)c(O)cc5c(=O)oc(c2O)c3c45)[C@H](O)[C@H](O)[C@H]1O` [ESCHWEILENOL C] here?
**A.** 62 µg/mL (≈ 138 µM)

**Q.** And the IC50 (P388 [2])?
**A.** 53 µg/mL (≈ 118 µM)

**Q.** What about the IC50 (K562 [3]) of the same compound?
**A.** 82 µg/mL (≈ 183 µM)

**Q.** What about the IC50 (K562 [4]) of the same compound?
**A.** 67 µg/mL (≈ 149 µM)

**Q.** What about the IC50 (B16) of the same compound?
**A.** 88 µg/mL (≈ 196 µM)

**Q.** And the IC50 (HeLa)?
**A.** 86.5 µg/mL (≈ 193 µM)

**Q.** What about the IC50 (KB) of the same compound?
**A.** 98 µg/mL (≈ 219 µM)

**Q.** What about the IC50 (Protease) of the same compound?
**A.** 10.7 µM
